According to ChEMBL document CHEMBL2021892, “Rational design, synthesis and anti-proliferative properties of new CB2 selective cannabinoid receptor ligands: an investigation of the 1,8-naphthyridin-2(1H)-one scaffold” (Eur J Med Chem, 2012):
pKi: −log10 of the molar value. Active and inactive are the calls of the source. No cut-off for these calls is given here.

What was measured:
Cannabinoid receptor 1 = Cannabinoid receptor 1 (Homo sapiens, UniProt P21554); experiment: Displacement of [3H]CP55940 from recombinant human CB1 receptor expressed in human HEK293 cell membrane after 90 mins; assay type: cell membranes
Method in brief: (§1)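 Membranes of HEK-293 cells transfected with human recombinant CB1R (Bmax 2.5 pmol/mg protein) or CB2R (Bmax 4.7 pmol/mg protein). Test compound at increasing concentrations displaced [3H]CP55,940 over 90 min at 30 °C. Ki obtained from IC50 by Cheng–Prusoff. Means of at least three experiments run in duplicate.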

Cannabinoid receptor 2 = Cannabinoid receptor 2 (Homo sapiens, UniProt P34972); experiment: Displacement of [3H]CP55940 from recombinant human CB2 receptor expressed in human HEK293 cell membrane after 90 mins; assay type: cell membranes; method in brief: as §1
HEK293 = experiment: Selectivity index, ratio of Ki for recombinant human CB1 receptor expressed in human HEK293 cell membrane to recombinant human CB2 receptor expressed in human HEK293 cell membrane; assay type: cell-based
Method in brief: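 Selectivity index is Ki(CB1)/Ki(CB2). Both Ki values come from [3H]CP55,940 displacement over 90 min at 30 °C, using membranes of HEK-293 cells expressing human recombinant CB1R or CB2R, with Cheng–Prusoff conversion.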

[1] = Solubility of the compound in DMSO/water solution; assay type: physicochemical
MCF7 = experiment: Antiproliferative activity against human MCF7 cells at 1 uM after 4 days by XTT assay; assay type: functional; settings: MCF7, 96 h
Method in brief: (§2)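 Cells kept at 37 °C, 5% CO2; seeded at 3 × 10³ cells per well, treated 3 h later with vehicle or ligand (1 µM in the four-day panel), medium and ligand renewed every two days for four days. Proliferation read by XTT staining; vehicle-treated O.D. taken as 100%. Two-tailed t-test versus vehicle.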

AGS = experiment: Antiproliferative activity against human AGS cells at 1 uM after 4 days by XTT assay; assay type: functional; settings: 96 h; method in brief: as §2
T98G = experiment: Antiproliferative activity against human T98G cells at 1 uM after 4 days by XTT assay; assay type: functional; settings: 96 h; method in brief: as §2
DU-145 [2] = experiment: Antiproliferative activity against human DU145 cells at 1 uM after 4 days by XTT assay; assay type: functional; settings: DU-145, 96 h; method in brief: as §2
[3] = Antiproliferative activity against human WS1 cells at 1 uM after 4 days by XTT assay; assay type: cell-based; settings: for Activity: ws1, 96 h, 1 µM; method in brief: as §2
DU-145 [4] = experiment: Antiproliferative activity against human DU145 cells at 0.1 to 1 uM after 24 hrs by SRB assay; assay type: functional, cell-based
Method in brief: (§3)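 DU-145 cells seeded at 10,000 per well, exposed 24 h to CB2 ligands, with or without SR144528 (3 µM). Line 2 covers 0.1 to 1 µM; lines 3 and 4 use 0.3 µM. Proliferation read as O.D. by sulforhodamine B. Three independent experiments; two-tailed t-test against vehicle and against ligand plus SR144528.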

DU-145 [5] = experiment: Antiproliferative activity against human DU145 cells at 0.3 uM after 24 hrs by SRB assay; assay type: functional, cell-based; method in brief: as §3
DU-145 [6] = experiment: Antiproliferative activity against human DU145 cells at 0.3 uM after 24 hrs by SRB assay in presence of CB2 receptor antagonist SR144528; assay type: functional, cell-based; method in brief: as §3
[7] = Antiproliferative activity against myelin basic protein-activated human lymphocytes at 0.3 uM; assay type: cell-based; settings: lymphocyte
DU-145 [8] = experiment: Down-regulation of CB2 receptor protein level in human DU145 cells at 0.3 uM after 24 hrs by immunoblot analysis; assay type: functional, cell-based
Method in brief: (§4)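 DU-145 cells incubated 24 h with ligand at 0.3 µM, with or without SR144528 at 3 µM. Cells washed in PBS, lysed at pH 7.5 in HEPES/NaCl/EDTA/NaF/vanadate/Triton buffer, and centrifuged at 12,000 g, 4 °C. 40 µg protein run on 12% SDS-PAGE and transferred to nitrocellulose. Blots probed overnight with anti-CB2, detected by HRP anti-rabbit and ECL, normalized to actin.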

DU-145 [9] = experiment: Down-regulation of CB2 receptor protein level in human DU145 cells at 0.3 uM after 24 hrs by immunoblot analysis in presence of CB2 receptor antagonist SR144528; assay type: functional, cell-based; method in brief: as §4
DU-145 [10] = experiment: Down-regulation of CB2 receptor protein level in human DU145 cells at 0.3 uM after 24 hrs by immunoblot analysis in presence of CB1 receptor antagonist SR141716; assay type: functional, cell-based

Chain of Cannabinoid receptor 2 (P34972 whole entry): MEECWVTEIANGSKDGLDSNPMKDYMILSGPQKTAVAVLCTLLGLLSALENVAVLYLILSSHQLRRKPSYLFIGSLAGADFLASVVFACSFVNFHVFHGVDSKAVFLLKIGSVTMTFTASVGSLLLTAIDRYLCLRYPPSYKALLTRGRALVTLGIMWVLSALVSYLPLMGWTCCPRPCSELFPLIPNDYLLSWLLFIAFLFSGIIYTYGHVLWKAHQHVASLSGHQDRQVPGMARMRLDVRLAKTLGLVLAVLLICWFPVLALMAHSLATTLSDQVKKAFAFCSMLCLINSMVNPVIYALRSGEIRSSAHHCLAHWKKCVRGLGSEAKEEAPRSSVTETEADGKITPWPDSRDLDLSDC
Chain of Cannabinoid receptor 1 (P21554 whole entry): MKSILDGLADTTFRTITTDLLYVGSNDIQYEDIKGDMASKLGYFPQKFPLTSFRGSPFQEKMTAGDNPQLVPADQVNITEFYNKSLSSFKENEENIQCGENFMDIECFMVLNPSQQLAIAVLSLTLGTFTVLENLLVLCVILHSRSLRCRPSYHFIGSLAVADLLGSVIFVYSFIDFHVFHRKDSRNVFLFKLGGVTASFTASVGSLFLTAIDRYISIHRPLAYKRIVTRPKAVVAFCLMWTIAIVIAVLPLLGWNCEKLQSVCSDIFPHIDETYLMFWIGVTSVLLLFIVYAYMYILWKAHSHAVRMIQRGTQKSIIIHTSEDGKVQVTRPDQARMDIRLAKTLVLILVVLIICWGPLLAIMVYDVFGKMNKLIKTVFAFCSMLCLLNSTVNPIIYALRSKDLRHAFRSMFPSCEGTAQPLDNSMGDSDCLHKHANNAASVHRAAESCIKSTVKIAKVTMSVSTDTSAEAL

Row | Compound | pKi (Cannabinoid receptor 1) | pKi (Cannabinoid receptor 2) | Ratio Ki (HEK293) | also measured
1 | O=C(NC1CCCCC1)c1cc2ccccc2nc1OCc1ccc(F)cc1 | 5.92 | 6.89 | 9.2 | –
2 | O=C(NC1CCCCC1)c1c(O)c2cccnc2n(Cc2ccc(F)cc2)c1=O | – | – | – | solubility [1]: Insoluble
3 | O=C(NC1CCCCCC1)c1cc2ccccc2n(Cc2ccc(F)cc2)c1=O | 7.94 | 9.60 | 48 | –
4 | O=C(NC1CCCCC1)c1cc2ccccc2n(Cc2ccc(F)cc2)c1=O | 7.78 | 8.54 | 5.7 | –
5 | O=C(NC1CCCCCC1)c1cccn(CCN2CCOCC2)c1=O | 6.02 | 6.10 | 1.2 | –
6 | O=C(NC1CCCCC1)c1cccn(CCN2CCOCC2)c1=O | < 5.00 | 5.10 | – | –
7 | O=C(NC1CCCCC1)c1cccnc1OCc1ccc(F)cc1 | 5.74 | 6.60 | 7.3 | –
8 | CCCC(C)(C)c1ccc2c(c1)OC(C)(C)[C@@H]1CC=C(C)C[C@@H]21 | 6.93 | 8.74 | – | –
9 | O=C(NC1CCCCC1)c1cccn(Cc2ccccc2)c1=O | 6.10 | 6.70 | 4 | –
10 | O=C(NC1CCCCCC1)c1c(O)c2cccnc2n(CCN2CCOCC2)c1=O | 6.63 | 8.74 | 130 | inhibition at 1 µM (MCF7): 26%; inhibition at 1 µM (AGS): 62%; inhibition at 1 µM (T98G): 15%; inhibition at 1 µM (DU-145 [2]): 33%; inhibition at 96 h, 1 µM ([3]; WS1 cells): 21%; inhibition (DU-145 [4]): Active; Activity (DU-145 [5]): Active; Activity (DU-145 [6]): inactive; Activity [7]: Non-toxic; Activity (DU-145 [8]): Active; Activity (DU-145 [9]): inactive; Activity (DU-145 [10]): Active
11 | O=C(NC1CCCCCC1)c1c(O)c2cccnc2n(Cc2ccc(F)cc2)c1=O | – | – | – | solubility [1]: Insoluble
12 | O=C(NC1CCCCCC1)c1cccnc1OCc1ccc(F)cc1 | 7.00 | 7.60 | 4 | –
13 | O=C(NC1CCCCC1)c1cc2ccccc2n(CCN2CCOCC2)c1=O | 6.52 | 8.05 | 33 | –
14 | O=C(NC1CCCCCC1)c1cc2ccccc2n(CCN2CCOCC2)c1=O | 6.69 | 8.70 | 103 | inhibition at 1 µM (DU-145 [2]): 11%; Activity [3]: Non-toxic; inhibition (DU-145 [4]): Active; Activity (DU-145 [5]): Active; Activity (DU-145 [6]): inactive; Activity [7]: Non-toxic; Activity (DU-145 [8]): Active; Activity (DU-145 [9]): inactive; Activity (DU-145 [10]): Active
15 | O=C(NC1CCCCC1)c1c(O)c2cccnc2n(CCN2CCOCC2)c1=O | 7.19 | 8.62 | 26.6 | –
16 | O=C(NC1CCCCCC1)c1cccn(Cc2ccc(F)cc2)c1=O | 7.37 | 8.11 | 5.5 | inhibition at 1 µM (MCF7): 12%; inhibition at 1 µM (DU-145 [2]): 15%; Activity [3]: Non-toxic; inhibition (DU-145 [4]): Active; Activity (DU-145 [5]): Active; Activity (DU-145 [6]): inactive; Activity [7]: Non-toxic; Activity (DU-145 [8]): Active; Activity (DU-145 [9]): inactive; Activity (DU-145 [10]): Active
17 | O=C(NC1CCCCC1)c1cccn(Cc2ccc(F)cc2)c1=O | 7.15 | 7.70 | 3.5 | –
18 | O=C(NC1CCCCC1)c1cc2ccccc2n(Cc2ccccc2)c1=O | 7.17 | 7.80 | 4.2 | –
19 | Cc1ccc(Cn2nc(C(=O)N[C@@H]3C(C)(C)[C@@H]4CC[C@@]3(C)C4)cc2-c2ccc(Cl)c(C)c2)cc1 | – | – | – | Activity (DU-145 [6]): inactive; Activity [7]: Non-toxic; Activity (DU-145 [8]): Active
20 | O=C(NC1CCCCC1)c1c(O)c2cccnc2n(Cc2ccccc2)c1=O | 6.25 | 7.10 | 7.1 | –
21 | O=C(NC1CCCCC1)c1cccnc1OCc1ccccc1 | < 5.00 | 6.04 | – | –
